From ChEMBL document CHEMBL1154907, “Synthesis and preclinical evaluations of 2-(2-fluorophenyl)-6,7-methylenedioxyquinolin-4-one monosodium phosphate (CHM-1-P-Na) as a potent antitumor agent” (J Med Chem, 2010)
≈ marks a conversion by molar mass, not a printed value. Calls of active or inactive are those of the source. The rule behind the calls is not given here.

Columns and labels:
ACHN = test: Growth inhibition of human ACHN cells by SRB assay; type: functional
Method in brief: (§1)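 Human cancer cell panel; five concentrations from 10^-4 to 10^-8 M; growth measured by sulforhodamine B colorimetric method; GI50, TGI and LC50 derived from computer-analysed dose-response curves.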

SK-OV-3 [1] = test: Induction of mitotic arrest in human SKOV3 cells assessed as increase in […] upregulation at 10 uM after 24 hrs by SDS-PAGE; type: functional, cell-based
Method in brief: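 SKOV-3 cells treated with vehicle (DMSO) or 10 μM for indicated times, or indicated doses for 24 h; whole-cell lysates resolved by SDS-PAGE, blotted and probed with anti-BubR1 mouse mAb; ECL detection.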

Pepsin A (Sus scrofa) = Pepsin A (Sus scrofa) (UniProt P00791); test: Inhibition of pig pepsin at 10 uM by enzyme assay
Sequence of Pepsin A (Sus scrofa) (P00791 60-385 limits assumed): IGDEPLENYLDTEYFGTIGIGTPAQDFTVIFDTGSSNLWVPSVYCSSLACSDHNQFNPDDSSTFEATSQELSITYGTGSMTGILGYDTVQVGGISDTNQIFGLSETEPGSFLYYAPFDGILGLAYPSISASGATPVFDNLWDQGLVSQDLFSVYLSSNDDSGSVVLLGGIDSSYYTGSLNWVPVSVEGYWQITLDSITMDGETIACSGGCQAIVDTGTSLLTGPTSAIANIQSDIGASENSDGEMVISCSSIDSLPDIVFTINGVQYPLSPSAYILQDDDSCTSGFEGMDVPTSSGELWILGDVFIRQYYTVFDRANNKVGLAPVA
Method in brief: (§2)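 Commercial spectrum screen of enzyme assays under standard protocols; percent inhibition tested at 10 μM; IC50 determined for targets showing significant inhibition at that concentration; SEM given where multiple independent determinations.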

PC-3 = test: Growth inhibition of human PC3 cells by SRB assay; type: functional; method in brief: as §1
[2] = Tmax in CD1 mouse at 10 mg/kg, ip; type: ADME, organism-based; parameters: dose 10 mg/kg, route intraperitoneal; conditions: in vivo
Method in brief: (§3)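 Male CD-1 (Crl.) mice, 22-24 g, single 10 mg/kg ip bolus of parent drug in cremophor/DMSO/saline (20/5/75, v/v; 2 mg/mL, 5 mL/kg). Blood sampled at 0, 5, 15, 30 min, 1, 1.5, 2, 4, 6, 9, 24, 27 h, three mice per time point. Plasma extracted with acetonitrile, analysed by LC-MS/MS. Parameters calculated from mean plasma concentrations.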

OVCAR-3 = test: Antitumor activity against human OVCAR-3 cells xenografted in nude mouse assessed as increase in lifespan of organism at 200 mg/kg, ip administered in Q7D x 3 schedule relative to control; type: functional; conditions: route intraperitoneal
[3] = Mean residence time in CD1 mouse at 10 mg/kg, ip; type: ADME, organism-based; parameters: dose 10 mg/kg, route intraperitoneal; conditions: in vivo; method in brief: as §3
SK-OV-3 [4] = test: Induction of mitotic arrest in human SKOV3 cells assessed as increase in securin expression at 10 uM after 24 hrs by Western blot; type: functional, cell-based
Method in brief: (§4)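 SKOV-3 cells in DMEM/F-12 with 10% fetal calf serum, treated with 10 μM or vehicle (DMSO). Lysates, 50 μg protein, resolved by SDS-PAGE, transferred to PVDF, probed for cyclin B1 or securin with β-actin loading control; ECL detection, bands quantified by phosphorimaging; at least three separate experiments.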

SNB-78 = test: Growth inhibition of human SNB78 cells by SRB assay; type: functional
Method in brief: (§5)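 Cancer cell panel; growth measured by sulforhodamine B colorimetric method across five concentrations from 10^-4 to 10^-8 M; GI50, TGI and LC50 derived from computer-analysed dose-response curves.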

SK-OV-3 [5] = test: Induction of mitotic arrest in human SKOV3 cells assessed as increase in cyclin B1 expression at 10 uM after 24 hrs by Western blot; type: functional, cell-based; method in brief: as §4
St-4 = test: Growth inhibition of human St-4 cells by SRB assay; type: functional; method in brief: as §5
MKN-7 = test: Growth inhibition of human MKN7 cells by SRB assay; type: functional; method in brief: as §1
MKN-45 = test: Growth inhibition of human MKN45 cells by SRB assay; type: functional; method in brief: as §1
[6] = Half life in CD1 mouse at 10 mg/kg, ip; type: ADME, organism-based; parameters: dose 10 mg/kg, route intraperitoneal; conditions: in vivo; method in brief: as §3
[7] = Solubility in water; type: physicochemical; conditions: buffer
NCI-H226 = test: Growth inhibition of human NCI-H226 cells by SRB assay; type: functional; method in brief: as §1
OVCAR-5 = test: Growth inhibition of human OVCAR5 cells by SRB assay; type: functional; method in brief: as §1
SNB-75 = test: Growth inhibition of human SNB75 cells by SRB assay; type: functional; method in brief: as §5
[8] = Growth inhibition of human MKN1 cells by SRB assay; type: functional, MKN-1; method in brief: as §1
SK-OV-3 [9] = test: Cell cycle arrest in human SKOV3 cells assessed as increase in accumulation at G2/M phase at 10 uM after 36 hrs by propidium iodide-based flow cytometry; type: functional
Method in brief: (§6)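 SKOV-3 cells (DMEM/F-12, 10% fetal calf serum) treated with 10 μM for 6, 12, 24, 36 or 48 h; trypsinized, PBS-washed, fixed in 70% ice-cold ethanol overnight at -20 °C, RNase A treated, propidium iodide stained; DNA content by flow cytometry, phase percentages and hypodiploid fraction scored.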

SK-OV-3 [10] = test: Induction of mitotic arrest in human SKOV3 cells assessed as microtubule disruption at 10 uM after 24 hrs by SDS-PAGE; type: functional, cell-based
SK-OV-3 [11] = test: Cell cycle arrest in human SKOV3 cells assessed as decrease in accumulation at G0/G1 phase at 10 uM after 36 hrs by propidium iodide-based flow cytometry; type: functional; method in brief: as §6
[12] = Growth inhibition of human HBC5 cells by SRB assay; type: functional; method in brief: as §1
HCC 2998 = test: Growth inhibition of human HCC2998 cells by SRB assay; type: functional; method in brief: as §1
HT-29 = test: Growth inhibition of human HT-29 cells by SRB assay; type: functional; method in brief: as §1
A549 = test: Growth inhibition of human A549 cells by SRB assay; type: functional; method in brief: as §1
[13] = molecular target: Cathepsin E (Homo sapiens) (UniProt P14091); test: Inhibition of human cathepsin E at 10 uM by enzyme assay; method in brief: as §2
Sequence of Cathepsin E (Homo sapiens) (P14091 whole entry): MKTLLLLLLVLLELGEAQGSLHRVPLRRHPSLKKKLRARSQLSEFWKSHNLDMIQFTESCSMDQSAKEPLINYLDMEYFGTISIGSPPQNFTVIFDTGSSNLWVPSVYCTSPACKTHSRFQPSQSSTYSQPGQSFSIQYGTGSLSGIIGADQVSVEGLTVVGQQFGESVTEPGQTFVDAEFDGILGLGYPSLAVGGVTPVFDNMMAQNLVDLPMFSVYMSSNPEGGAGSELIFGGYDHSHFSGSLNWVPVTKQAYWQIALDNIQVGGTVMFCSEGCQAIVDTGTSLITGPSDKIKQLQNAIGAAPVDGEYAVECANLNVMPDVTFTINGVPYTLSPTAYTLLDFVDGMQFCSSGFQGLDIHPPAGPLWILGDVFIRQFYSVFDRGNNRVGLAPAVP

[14] = molecular target: Glutamate decarboxylase (Clostridium perfringens (strain 13 / Type A)) (UniProt Q8XIQ6); test: Inhibition of Clostridium perfringens glutamate decarboxylase at 10 uM by enzyme assay
Method in brief: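 Single-concentration screen at 10 μM in a contract enzyme assay panel run under standard protocols. Read-out is percent inhibition of the enzyme.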

U-251 = test: Growth inhibition of human U251 cells by SRB assay; type: functional; method in brief: as §5
SK-OV-3 [15] = test: Cell cycle arrest in human SKOV3 cells assessed as accumulation of cells with G2/M DNA at 10 uM after 36 hrs by propidium iodide-based flow cytometry; type: functional; method in brief: as §6
SF-268 = test: Growth inhibition of human SF268 cells by SRB assay; type: functional; method in brief: as §5
OVCAR-8 = test: Growth inhibition of human OVCAR8 cells by SRB assay; type: functional; method in brief: as §1

Structure (SMILES): O=c1cc(-c2ccccc2F)[nH]c2cc3c(cc12)OCO3
- GI50 (ACHN): 0.389 µM
- CC50 (ACHN; read-out: pLC50 (converted)): > 100 µM
- TGI (ACHN; read-out: pTGI): > 100 µM
- Activity (SK-OV-3 [1]): Active
- inhibition (Pepsin A (Sus scrofa)): 85%
- GI50 (PC-3; PC-3): 0.0759 µM
- CC50 (PC-3; PC-3, read-out: pLC50 (converted)): > 100 µM
- TGI (PC-3; PC-3, read-out: pTGI): > 100 µM
- Tmax [2]: 0.3 h
- Activity (OVCAR-3): 124%
- MRT [3]: 7.3 h
- Activity (SK-OV-3 [4]): Active
- GI50 (SNB-78; SNB-78): 0.219 µM
- CC50 (SNB-78; SNB-78, read-out: pLC50 (converted)): > 100 µM
- TGI (SNB-78; SNB-78, read-out: pTGI (converted)): 12 µM
- Activity (SK-OV-3 [5]): Active
- GI50 (St-4; St-4): 6.61 µM
- CC50 (St-4; St-4, read-out: pLC50 (converted)): > 100 µM
- TGI (St-4; St-4, read-out: pTGI (converted)): 93.3 µM
- GI50 (MKN-7; MKN-7): 0.0457 µM
- CC50 (MKN-7; MKN-7, read-out: pLC50 (converted)): > 100 µM
- TGI (MKN-7; MKN-7, read-out: pTGI): > 100 µM
- GI50 (MKN-45; MKN-45): 0.0575 µM
- CC50 (MKN-45; MKN-45, read-out: pLC50 (converted)): > 100 µM
- TGI (MKN-45; MKN-45, read-out: pTGI): > 100 µM
- half-life [6]: 7.3 h
- solubility [7]: 0.013 µg/mL (≈ 0.0459 µM)
- GI50 (NCI-H226; NCI-H226): 0.355 µM
- CC50 (NCI-H226; NCI-H226, read-out: pLC50 (converted)): > 100 µM
- TGI (NCI-H226; NCI-H226, read-out: pTGI): > 100 µM
- GI50 (OVCAR-5; OVCAR-5): 0.813 µM
- CC50 (OVCAR-5; OVCAR-5, read-out: pLC50 (converted)): > 100 µM
- TGI (OVCAR-5; OVCAR-5, read-out: pTGI): > 100 µM
- GI50 (SNB-75; SNB-75): 20 µM
- CC50 (SNB-75; SNB-75, read-out: pLC50 (converted)): > 100 µM
- TGI (SNB-75; SNB-75, read-out: pTGI): > 100 µM
- GI50 ([8]; MKN-1): 0.0776 µM
- CC50 ([8]; MKN-1, read-out: pLC50 (converted)): > 100 µM
- TGI ([8]; MKN-1, read-out: pTGI): > 100 µM
- Activity (SK-OV-3 [9]): Active
- Activity (SK-OV-3 [10]): Active
- Activity (SK-OV-3 [11]): Active
- GI50 ([12]; HBC5): 0.776 µM
- CC50 ([12]; HBC5, read-out: pLC50 (converted)): > 100 µM
- TGI ([12]; HBC5, read-out: pTGI): > 100 µM
- GI50 (HCC 2998; HCC 2998): 0.129 µM
- CC50 (HCC 2998; HCC 2998, read-out: pLC50 (converted)): > 100 µM
- TGI (HCC 2998; HCC 2998, read-out: pTGI (converted)): 1.26 µM
- GI50 (HT-29; HT-29): 0.309 µM
- CC50 (HT-29; HT-29, read-out: pLC50 (converted)): > 100 µM
- TGI (HT-29; HT-29, read-out: pTGI (converted)): 1.2 µM
- GI50 (A549; A549): 0.692 µM
- CC50 (A549; A549, read-out: pLC50 (converted)): > 100 µM
- TGI (A549; A549, read-out: pTGI): > 100 µM
- inhibition [13]: 12%
- inhibition [14]: 66%
- GI50 (U-251; U-251): 0.0692 µM
- CC50 (U-251; U-251, read-out: pLC50 (converted)): > 100 µM
- TGI (U-251; U-251, read-out: pTGI (converted)): 18.2 µM
- Activity (SK-OV-3 [15]): Active
- GI50 (SF-268; SF-268): 0.1 µM
- CC50 (SF-268; SF-268, read-out: pLC50 (converted)): > 100 µM
- TGI (SF-268; SF-268, read-out: pTGI): > 100 µM
- GI50 (OVCAR-8; OVCAR-8): 0.162 µM
- CC50 (OVCAR-8; OVCAR-8, read-out: pLC50 (converted)): > 100 µM
- TGI (OVCAR-8; OVCAR-8, read-out: pTGI (converted)): 0.794 µM
